From PubChem
A selection: hits, their analogues and other compounds. The true share with any hit is near 1.9%.
NPY-Y1 PAM-ag – NPY-Y1 receptor potentiators or agonists, primary screen, cell-based | 220,000 compounds, 0.37% hits | NPY-Y1 expressing cells, potentiator/agonist activation | activation, % at 3.6 µM; in the data active = activation above about 33%, passing the limit was not always enough;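 also: cells stimulated with NPY at EC10 then isoproterenol at EC100; 0% = low agonist plus stimulus and 100% = saturating agonist plus stimulus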
NPY Y2 blocker – NPY-Y2 receptor antagonists, primary screen, cell-based; Neuropeptide Y receptor type 2 (Homo sapiens), P49146; NPY-Y2 expressing cells, antagonist mode; inhibition, % at 2.7 µM; 140,000 compounds, 0.99% hits; AID 793, 2007; in the data active = inhibition above about 17%;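 also: 0% = vehicle with agonist challenge and 100% = reference antagonist with challenge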
Target sequence (P49146 whole entry, looked up): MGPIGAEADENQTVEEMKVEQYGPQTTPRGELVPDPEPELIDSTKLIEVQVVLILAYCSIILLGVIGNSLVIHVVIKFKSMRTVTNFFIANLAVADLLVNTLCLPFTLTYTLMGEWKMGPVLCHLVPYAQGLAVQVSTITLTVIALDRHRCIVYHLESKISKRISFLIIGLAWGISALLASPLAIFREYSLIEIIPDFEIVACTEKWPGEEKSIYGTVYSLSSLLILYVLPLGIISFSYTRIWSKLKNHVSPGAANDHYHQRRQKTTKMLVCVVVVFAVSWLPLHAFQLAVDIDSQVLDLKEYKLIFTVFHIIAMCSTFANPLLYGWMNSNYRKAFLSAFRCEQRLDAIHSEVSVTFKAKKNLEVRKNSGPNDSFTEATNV
NPY Y1 blocker – NPY-Y1 receptor antagonists, primary screen, cell-based | Neuropeptide Y receptor type 1 (Homo sapiens), P25929 | AID 1040, 2008 | HEK293-CNG Y1 cells, membrane potential fluorescence; NPY at EC95, then isoproterenol | 200,000 compounds, 1% hits | inhibition, % at 3.6 µM;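 active = inhibition above the campaign mean inhibition of all tested compounds plus 3 SD, cut at about 20% in these data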;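 also: 0% = DMSO wells given NPY plus isoproterenol and 100% = isoproterenol alone without NPY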
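material = HEK293 cells with Y1 receptor plus CNG channel | also added = NPY 25 nM then isoproterenol 1 µM plus Ro 20-1724 25 µM | schedule = dye 3 h, compound 60 min room temperature, stimulation 45 min | measured by = membrane potential fluorescence | benchmarks = high control isoproterenol alone, low control NPY with isoproterenol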
NPY-Y2 PAM-ag – NPY-Y2 potentiators or agonists, primary screen, cell-based; cells expressing NPY-Y2, potentiator/agonist read-out; Neuropeptide Y receptor type 2 (Homo sapiens), P49146; 220,000 compounds, 0.45% hits; activation, % at 3.6 µM; in the data active = activation above about 27%;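 also: cells stimulated with NPY near EC25 plus isoproterenol at EC100; 0% = vehicle plus submaximal agonist and 100% = vehicle plus saturating agonist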
NPY-Y1 confirm – NPY-Y1 potentiators or agonists, confirmation, cell-based. activation, % at 3.6 µM. shares compounds with NPY-Y1 PAM-ag. cell-based NPY-Y1 potentiator/agonist assay. AID 1546, 2009. 280 compounds, 20% hits; in the data active = activation above about 45%;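 also: cells challenged with NPY at its EC10 plus isoproterenol stimulus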
NPY-Y2 counter – NPY-Y2 potentiators or agonists, counter-screen for NPY-Y1 potentiator project, cell-based, fluorescence; 280 compounds, 20% hits; activation, % at 3.6 µM; shares compounds with NPY-Y1 PAM-ag; HEK293-CNG cells, membrane-potential fluorescence (FLIPR), 1536-well; AID 1649, 2009; in the data active = activation above about 33%
NPY-Y1 ag – NPY-Y1 direct agonists without NPY, confirmation, counter-screen for NPY-Y1 potentiator project, cell-based, fluorescence | activation, % at 3.6 µM | 280 compounds, 50% hits | shares compounds with NPY-Y1 PAM-ag | HEK293 Y1-CNGC, membrane potential fluorescence, agonist mode;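 active = percent activation above the mean of DMSO-only control wells plus 3 SD of those wells, cut at about 18% in these data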;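 also: cells challenged with isoproterenol plus Ro 20-1724 with no NPY in test wells; Y1 agonism lowers isoproterenol-driven cAMP and reduces probe fluorescence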
NPY-Y2 ag – NPY-Y2 direct agonists without NPY, counter-screen for NPY-Y1 potentiator project, cell-based, fluorescence | 280 compounds, 67% hits | shares compounds with NPY-Y1 PAM-ag | AID 1698, 2009 | activation, % at 3.6 µM | HEK293 Y2-CNGC, membrane potential fluorescence, agonist mode;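 active = activation above the solvent-only control wells' mean plus 3 SD, cut at about 11% in these data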;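 also: 0% = DMSO with isoproterenol and 100% = 40 nM NPY maximal response; agonism lowers cAMP so well fluorescence drops in active wells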
CNGC counter – CNGC cAMP sensor activity inhibitors, counter-screen for NPY-Y1 potentiator/agonist project, cell-based, HEK293-CNG parental, membrane potential fluorescence, Y1 set | shares compounds with NPY-Y1 PAM-ag | isoproterenol cAMP | inhibition, % at 3.6 µM | 280 compounds, 42% hits | AID 1704, 2009;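 active = inhibition above the mean of stimulated solvent-only control wells plus 3 SD, cut at about 22% in these data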;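 also: 0% = isoproterenol-stimulated DMSO wells and 100% = unstimulated DMSO wells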
Active calls of the source: *; . = no result shown.

SMILES	NPY-Y1 PAM-ag	NPY Y2 blocker	NPY Y1 blocker	NPY-Y2 PAM-ag	NPY-Y1 confirm	NPY-Y2 counter	NPY-Y1 ag	NPY-Y2 ag	CNGC counter
COc1nccnc1NS(=O)(=O)c1ccc(NS(=O)(=O)c2ccc(NC(C)=O)cc2)cc1	81.1*	3.0	-1.4	-3.2	5.1	-1.4	2.6	8.5	12.7
CCCCN=C1CC(C)(C)CC(=O)/C1=C(/O)CCC	24.4	.	.	6.6	.	.	.	.	.
OC(COc1cccc2ccccc12)CN1CCN(c2ccccc2)CC1 (centres undefined)	53.9*	.	.	-9.7	2.5	5.5	29.4*	16.6*	-22.5
Cc1ccc2oc(C(=O)NCc3ccc4c(c3)OCO4)c(C)c2c1	-20.1	14.9	3.2	-20.3	.	.	.	.	.
CS/C(Nc1cc(Cl)ccc1Cl)=C(/C#N)C(=O)c1ccco1	50.6*	.	.	5.7	17.4	7.3	11.9	16.4*	7.3
Cn1ccc(NC(=O)Nc2cccc([N+](=O)[O-])c2)n1	5.0	.	0.3	3.2	.	.	.	.	.
Cc1nc(C)c(-c2csc(Nc3cccnc3)n2)s1	40.1*	-6.7	-15.8	25.9	51.1*	41.4*	52.6*	52.0*	41.4*
Cn1c(=O)[nH]c2ccc([N+](=O)[O-])nc21	-24.7	1.4	6.9	-0.2	.	.	.	.	.
Cc1cc(NS(=O)(=O)c2ccc(NC(=S)NC(=O)c3ccc(C(C)(C)C)cc3)cc2)no1	2.4	-0.5	3.5	10.1	.	.	.	.	.
CCCn1nc([N+](=O)[O-])c(C(C#N)c2nc3ccccc3s2)c(Cl)c1=O (centres undefined)	59.4*	4.2	-7.0	27.4	20.5	21.4	16.6	32.0*	17.2
O=C(Cc1ccc(Cl)cc1)Nc1ncc([N+](=O)[O-])s1	36.1*	.	-3.4	11.2	8.2	14.3	13.9	10.7*	6.0
Cc1ccc(NC(=O)c2noc3c2CCCCC3)cc1C	49.1*	5.1	7.8	-4.9	-11.4	-3.6	-11.1	-5.4	-14.2
Cc1ccc(Nc2nnc(SCC(=O)NCCN3C(=O)CSC3=O)s2)cc1C	-0.5	1.0	1.2	11.3	.	.	.	.	.
N=c1n(Cc2ccccc2)c2ccccc2n1CC(O)COc1ccc(Cl)cc1Cl (centres undefined)	-22.7	.	8.4	-16.2	.	.	.	.	.
N#Cc1c(-n2cccc2/C=N/O)sc2c1CCCC2	44.3*	2.7	3.9	14.8	2.3	-2.1	-2.2	3.1	-2.0
CN1CCN(S(=O)(=O)c2cccc(C(=O)N(c3ccccn3)C3CCCCC3)c2)CC1	16.3	0.2	-2.9	-7.1	.	.	.	.	.
CCCOC(=O)c1c(-c2ccc(C)cc2C)csc1NC(=O)C1C2CCC(O2)C1C(=O)O (centres undefined)	47.5*	-1.1	-0.7	24.9	18.4	9.0	18.4*	13.0*	11.7
CCOC(=O)C1CCN(C2=C(NS(=O)(=O)c3ccc(Cl)cc3)C(=O)c3ccccc3C2=O)CC1	54.9*	.	.	35.1	71.8*	57.4*	69.8*	65.3*	56.8*
O=C(CN1C(=O)C2CC=CCC2C1=O)N1CCN(c2ccc([N+](=O)[O-])cc2)CC1 (centres undefined)	-17.8	.	.	0.6	.	.	.	.	.
COCCN(C(=O)CC1C(=O)NCCN1Cc1ccc(-c2ccccc2)cc1)C(C)C (centres undefined)	17.6	.	2.9	13.1	.	.	.	.	.
CCCCC(=O)Nc1ccc(C(=O)Nc2ccc(S(=O)(=O)Nc3ccc(C)cc3)cc2)cc1	59.5*	-5.4	-11.4	21.5	19.9	15.6	10.3	16.5*	14.9
COc1cccc(C(=O)NC(=O)Nc2cc(C)[nH]n2)c1	75.6*	.	.	-11.4	-5.7	-4.6	-4.2	3.8	-2.3
O=C(CN(c1ccc(Br)cc1)S(=O)(=O)c1ccc(Cl)c([N+](=O)[O-])c1)NCCc1ccccc1	7.4	.	-5.2	0.6	.	.	.	.	.
O=C(Cn1c(=O)sc2ccccc21)OC(CCl)CCl	44.3*	0.4	-8.8	23.7	78.1*	48.6*	62.5*	48.6*	75.3*
Cc1cc2nc(CS(=O)(=O)c3ccccc3)cc(=O)n2[nH]1	3.5	.	-3.9	-12.3	.	.	.	.	.
SMILES	NPY-Y1 PAM-ag	NPY Y2 blocker	NPY Y1 blocker	NPY-Y2 PAM-ag	NPY-Y1 confirm	NPY-Y2 counter	NPY-Y1 ag	NPY-Y2 ag	CNGC counter
NS(=O)(=O)c1ccc(Nc2nc3ccccc3nc2NS(=O)(=O)c2cccc([N+](=O)[O-])c2)cc1	-1.5	.	2.6	-9.1	.	.	.	.	.
CC1CCN(C2=C(NS(=O)(=O)c3ccc(Cl)cc3)C(=O)c3ccccc3C2=O)CC1	43.6*	-11.1	-17.0	19.2	99.0*	79.9*	65.2*	57.0*	76.8*
Cc1nccn1CC(=O)N/N=C/c1cccs1	-11.9	.	.	10.3	.	.	.	.	.
CCCNC(=O)C12CCC(C)(c3nc4cc(C)c(C)cc4nc31)C2(C)C (centres undefined)	3.2	.	-0.1	-1.4	.	.	.	.	.
O=C(CCNC(=O)Cn1ccc2ccccc2c1=O)NCc1ccc(F)cc1Cl	7.2	.	2.7	6.7	.	.	.	.	.
CN(C)S(=O)(=O)c1ccc(Cl)c(NC(=O)COC(=O)/C=C/c2cnc3ccccc3n2)c1	-11.5	.	.	12.6	.	.	.	.	.
Nc1ccccc1Nc1ccccc1	38.0*	-1.0	-7.7	29.1	28.1	11.2	8.9	9.8	24.2*
CCN(CC)S(=O)(=O)c1ccc(NC(=O)c2cccs2)cc1	85.9*	.	0.8	-17.1	-5.7	-2.0	-8.5	2.9	5.6
